The results in this text go back to ChEMBL document CHEMBL1135746, “Structure-activity relationships of the antimalarial agent artemisinin. 7. Direct modification of (+)-artemisinin and in vivo antimalarial screening of new, potential preclinical antimalarial candidates” (J Med Chem, 2002).

Holding throughout (type): functional
Experiment [1] has as its system Plasmodium berghei. As to the kind of experiment: Effective dose ED90 against Plasmodium berghei N in mice (Mus musculus) malaria model after oral administration. Put shortly: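 Peters' 4-day test: two batches of five male random-bred Swiss albino mice (18-22 g) were inoculated i.v. with 2 × 10⁶ P. berghei N-parasitized RBC. Drug was given once daily for four consecutive days. Compounds were dissolved in DMSO, then diluted in water for subcutaneous or oral dosing. Parasitemia was read the day after the last treatment.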

Experiment [2] concerns Plasmodium berghei. As to the kind of experiment: Effective dose ED90 against Plasmodium berghei N in mice (Mus musculus) malaria model after subcutaneous administration. Conditions: Plasmodium berghei, sc; read-out: ED90.
In experiment [3] the test system is Plasmodium berghei. The experiment can be described thus: Effective dose ED50 against Plasmodium berghei N in mice (Mus musculus) malaria model after subcutaneous administration. As to conditions: Plasmodium berghei, sc; read-out: ED50.
Experiment [4] concerns Plasmodium berghei. As to the kind of experiment: Effective dose […] against Plasmodium berghei N in a mice (Mus musculus) malaria model after oral dose.
Experiment [5] relates to Plasmodium yoelii. The experiment can be described thus: Effective subcutaneous dose ED50 against Plasmodium yoelii sspNS. As to conditions: sc.
The subject of experiment [6] is Plasmodium yoelii. The experiment can be described thus: Effective subcutaneous dose ED90 against Plasmodium yoelii sspNS. Conditions: Plasmodium yoelii, sc; read-out: ED90.

`OC(c1cc(C(F)(F)F)nc2c(C(F)(F)F)cccc12)C1CCCCN1` (stereo unspecified) [MEFLOQUINE]: the ED90 is 5.1 mg/kg in the experiment on Plasmodium berghei [1], 2.3 mg/kg with Plasmodium berghei [2] and 6 mg/kg in the experiment with Plasmodium yoelii [6]. Also, the results for the ED50 in the experiment on Plasmodium berghei [3], with Plasmodium berghei [4] and in the experiment with Plasmodium yoelii [5] were 1.1 mg/kg, 3.3 mg/kg and 2.3 mg/kg, respectively.
